Test [1] is described as follows: Association constant to Ac2-L-Lys-D-Ala-D-Ala determined at pH 9; Value ranges from 5E4-7.5E4.
The test system of test [2] is Staphylococcus epidermidis. Put plainly: Minimum inhibitory concentration against Staphylococcus epidermidis ATCC 12228. The class given is functional. An outline of the steps:
(§1)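 MIC (µg/mL) by microbroth dilution in Iso-Sensitest broth; final inoculum 10^4 cfu/mL; 24 h at 37 °C in air.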

Another test relates to Staphylococcus aureus. Put plainly: Minimum inhibitory concentration against Staphylococcus aureus L 165. The class given is functional. An outline of the steps: as §1
A further test deals with Pseudomonas aeruginosa. The test can be described thus: Minimum inhibitory concentration against Pseudomonas aeruginosa ATCC 10145. Format: functional. An outline of the steps:
as §1

For the next test, the system named is Enterococcus faecalis. Put plainly: Minimum inhibitory concentration against Enterococcus faecalis ATCC 7080. The class given is functional. An outline of the steps:
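Microbroth dilution MIC (µg/mL), final inoculum 10^4 cfu/mL, incubated 24 h at 37 °C in air.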

Test [3] deals with Staphylococcus haemolyticus. Put plainly: Minimum inhibitory concentration against Staphylococcus haemolyticus L 602. Format: functional. An outline of the steps:
as §1

The subject of a further test is Streptococcus pneumoniae. Put plainly: Minimum inhibitory concentration against Streptococcus pneumoniae L 44. The class given is functional. An outline of the steps:
(§2)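 MIC (µg/mL) by microbroth dilution in Todd-Hewitt broth, final inoculum 10^4 cfu/mL, incubated 24 h at 37 °C in air.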

A further test relates to Escherichia coli. Put plainly: Minimum inhibitory concentration against Escherichia coli L 47. The class given is functional. An outline of the steps:
as §1

The next test concerns Proteus vulgaris. Put plainly: Minimum inhibitory concentration against Proteus vulgaris ATCC 881. Format: functional. An outline of the steps: as §1
The subject of test [4] is Streptococcus pyogenes. Put plainly: Minimum inhibitory concentration of compound was determined against Streptococcus pyogenes L 49 in mouse. The class given is functional.
The test system of test [5] is Streptococcus pyogenes. The test can be described thus: Minimum inhibitory concentration against Streptococcus pyogenes L 49. Format: functional. An outline of the steps:
as §2

The subject of test [6] is Streptococcus pyogenes. Put plainly: Efficacy of compound administered subcutaneously against Streptococcus pyogenes L 49 Septicemia in mouse. Format: functional. As to conditions: sc. An outline of the steps:
(§3)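 Mice were infected intraperitoneally with about 10^5 Strep. pyogenes L 49 cells, about 100 times the 50% lethal dose. Groups of 5–8 mice were treated once right after challenge, by the route stated in the line. ED50 (mg/kg) was derived from percentage survival at each dose on day 7 (Spearman-Kärber).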

Test [7] can be described thus: Association constant to Ac2-L-Lys-D-Ala-D-Ala determined at pH 9; Value ranges from (9.5E4-3.5E5).
The test system of test [8] is Streptococcus pyogenes. The test can be described thus: Efficacy of compound administered perorally against Streptococcus pyogenes L 49 Septicemia in mouse. The class given is functional. As to conditions: po. An outline of the steps: as §3

≈ marks a conversion by molar mass, not a printed value.

For the molecule `NCCN(CCN)CCNC(=O)[C@H]1NC(=O)[C@H]2NC(=O)[C@H](NC(=O)[C@@H]3NC(=O)[C@H]4NC(=O)[C@@H](Cc5ccc(c(Cl)c5)Oc5cc3cc(c5O)Oc3ccc(cc3Cl)[C@H]2O)NC(=O)[C@H](N)c2ccc(O)c(c2)Oc2cc(O)cc4c2)c2ccc(O)c(c2)-c2c(O)cc(O)cc21`, in test [1], the Ka stood at 75000 M⁻¹. Moreover, the MIC in [2] came to 0.016 µg/mL (≈ 0.0121 µM); against Staphylococcus aureus it was 0.063 µg/mL (≈ 0.0475 µM); against Pseudomonas aeruginosa it was 8 µg/mL (≈ 6.03 µM); against Enterococcus faecalis, 0.125 µg/mL (≈ 0.0942 µM); in [3], 0.063 µg/mL (≈ 0.0475 µM); with Streptococcus pneumoniae, 0.125 µg/mL (≈ 0.0942 µM). The MIC against Escherichia coli came out at 1 µg/mL (≈ 0.753 µM); against Proteus vulgaris, 32 µg/mL (≈ 24.1 µM); against Streptococcus pyogenes [4], 0.06 µg/mL (≈ 0.0452 µM); against Streptococcus pyogenes [5] it was 0.063 µg/mL (≈ 0.0475 µM). This molecule displayed an ED50 in the test on Streptococcus pyogenes [6] of 1.25 mg/kg.
In the case of `NCCNCCNC(=O)[C@H]1NC(=O)[C@H]2NC(=O)[C@H](NC(=O)[C@@H]3NC(=O)[C@H]4NC(=O)[C@@H](Cc5ccc(c(Cl)c5)Oc5cc3cc(c5O)Oc3ccc(cc3Cl)[C@H]2O)NC(=O)[C@H](N)c2ccc(O)c(c2)Oc2cc(O)cc4c2)c2ccc(O)c(c2)-c2c(O)cc(O)cc21`, the Ka in test [1] was determined as 75000 M⁻¹. Moreover, the MIC was 0.063 µg/mL (≈ 0.0491 µM) in test [2]; 0.063 µg/mL (≈ 0.0491 µM) in the test on Staphylococcus aureus; 64 µg/mL (≈ 49.8 µM) against Pseudomonas aeruginosa; 0.125 µg/mL (≈ 0.0973 µM) against Enterococcus faecalis; 0.125 µg/mL (≈ 0.0973 µM) in test [3]; 0.125 µg/mL (≈ 0.0973 µM) in the test on Streptococcus pneumoniae. Also, the MIC amounted to 8 µg/mL (≈ 6.23 µM) against Escherichia coli, 64 µg/mL (≈ 49.8 µM) with Proteus vulgaris and 0.125 µg/mL (≈ 0.0973 µM) in the test on Streptococcus pyogenes [5].
With `NCCCNCCCCNCCCNC(=O)[C@H]1NC(=O)[C@H]2NC(=O)[C@H](NC(=O)[C@@H]3NC(=O)[C@H]4NC(=O)[C@@H](Cc5ccc(c(Cl)c5)Oc5cc3cc(c5O)Oc3ccc(cc3Cl)[C@H]2O)NC(=O)[C@H](N)c2ccc(O)c(c2)Oc2cc(O)cc4c2)c2ccc(O)c(c2)-c2c(O)cc(O)cc21`, the Ka in [1] stood at 75000 M⁻¹. Moreover, the MIC in [2] is 0.063 µg/mL (≈ 0.0455 µM); in the test with Staphylococcus aureus, 0.063 µg/mL (≈ 0.0455 µM); against Pseudomonas aeruginosa it was 8 µg/mL (≈ 5.78 µM); with Enterococcus faecalis it was 0.125 µg/mL (≈ 0.0904 µM); in test [3], 0.125 µg/mL (≈ 0.0904 µM); against Streptococcus pneumoniae, 0.125 µg/mL (≈ 0.0904 µM). The MIC in the test with Escherichia coli turned out to be 2 µg/mL (≈ 1.45 µM); in the test on Proteus vulgaris, 64 µg/mL (≈ 46.3 µM); in the test on Streptococcus pyogenes [4], 0.06 µg/mL (≈ 0.0434 µM); in the test on Streptococcus pyogenes [5], 0.063 µg/mL (≈ 0.0455 µM). The same molecule yielded an ED50 in the test with Streptococcus pyogenes [6] of 0.41 mg/kg.
Molecule `NCCCCNCCCNC(=O)[C@H]1NC(=O)[C@H]2NC(=O)[C@H](NC(=O)[C@@H]3NC(=O)[C@H]4NC(=O)[C@@H](Cc5ccc(c(Cl)c5)Oc5cc3cc(c5O)Oc3ccc(cc3Cl)[C@H]2O)NC(=O)[C@H](N)c2ccc(O)c(c2)Oc2cc(O)cc4c2)c2ccc(O)c(c2)-c2c(O)cc(O)cc21` showed a Ka in test [1] of 75000 M⁻¹. The MIC in test [2] came to 0.063 µg/mL (≈ 0.0475 µM); in the test with Staphylococcus aureus, 0.063 µg/mL (≈ 0.0475 µM); against Pseudomonas aeruginosa, 8 µg/mL (≈ 6.03 µM); with Enterococcus faecalis it was 0.125 µg/mL (≈ 0.0943 µM); in [3] it was 0.063 µg/mL (≈ 0.0475 µM); against Streptococcus pneumoniae it was 0.125 µg/mL (≈ 0.0943 µM). Moreover, the MIC against Escherichia coli stood at 2 µg/mL (≈ 1.51 µM); in the test on Proteus vulgaris, 32 µg/mL (≈ 24.1 µM); against Streptococcus pyogenes [4], 0.06 µg/mL (≈ 0.0452 µM); in the test with Streptococcus pyogenes [5] it was 0.063 µg/mL (≈ 0.0475 µM). Moreover, the ED50 with Streptococcus pyogenes [6] was found to be 0.31 mg/kg.
For the molecule `NCCNCCCNCCNC(=O)[C@H]1NC(=O)[C@H]2NC(=O)[C@H](NC(=O)[C@@H]3NC(=O)[C@H]4NC(=O)[C@@H](Cc5ccc(c(Cl)c5)Oc5cc3cc(c5O)Oc3ccc(cc3Cl)[C@H]2O)NC(=O)[C@H](N)c2ccc(O)c(c2)Oc2cc(O)cc4c2)c2ccc(O)c(c2)-c2c(O)cc(O)cc21`, in test [1], the Ka amounted to 75000 M⁻¹. Also, the MIC in test [2] is 0.063 µg/mL (≈ 0.047 µM); against Staphylococcus aureus it was 0.063 µg/mL (≈ 0.047 µM); against Pseudomonas aeruginosa it was 64 µg/mL (≈ 47.7 µM); with Enterococcus faecalis, 0.125 µg/mL (≈ 0.0932 µM); in [3] it was 0.063 µg/mL (≈ 0.047 µM); with Streptococcus pneumoniae, 0.125 µg/mL (≈ 0.0932 µM). Also, the MIC was determined as 4 µg/mL (≈ 2.98 µM) against Escherichia coli, 128 µg/mL (≈ 95.4 µM) in the test with Proteus vulgaris and 0.063 µg/mL (≈ 0.047 µM) in the test with Streptococcus pyogenes [5].
`NCCCNCCNCCCNC(=O)[C@H]1NC(=O)[C@H]2NC(=O)[C@H](NC(=O)[C@@H]3NC(=O)[C@H]4NC(=O)[C@@H](Cc5ccc(c(Cl)c5)Oc5cc3cc(c5O)Oc3ccc(cc3Cl)[C@H]2O)NC(=O)[C@H](N)c2ccc(O)c(c2)Oc2cc(O)cc4c2)c2ccc(O)c(c2)-c2c(O)cc(O)cc21` gave a Ka in test [1] of 75000 M⁻¹. In addition, the MIC was 0.063 µg/mL (≈ 0.0465 µM) in test [2]; 0.125 µg/mL (≈ 0.0922 µM) against Staphylococcus aureus; 16 µg/mL (≈ 11.8 µM) against Pseudomonas aeruginosa; 0.125 µg/mL (≈ 0.0922 µM) in the test with Enterococcus faecalis; 0.125 µg/mL (≈ 0.0922 µM) in [3]; 0.125 µg/mL (≈ 0.0922 µM) with Streptococcus pneumoniae. The MIC is 2 µg/mL (≈ 1.48 µM) in the test on Escherichia coli, 64 µg/mL (≈ 47.2 µM) in the test on Proteus vulgaris, 0.06 µg/mL (≈ 0.0443 µM) with Streptococcus pyogenes [4] and 0.063 µg/mL (≈ 0.0465 µM) against Streptococcus pyogenes [5]. Moreover, it took a dose of 2.87 mg/kg to reach the 50% effect level in the test with Streptococcus pyogenes [6] (ED50).
As to `CC(=O)N[C@@H]1[C@H](O[C@@H]2c3ccc(c(Cl)c3)Oc3cc4cc(c3O[C@@H]3O[C@@H](CO)[C@@H](O)[C@H](O)[C@@H]3NC(=O)CCCCCCC(C)C)Oc3ccc(cc3Cl)C[C@H]3NC(=O)[C@H](N)c5ccc(O)c(c5)Oc5cc(O)cc(c5)[C@H](NC3=O)C(=O)N[C@H]4C(=O)N[C@H]3C(=O)N[C@@H]2C(=O)N[C@H](C(=O)NCCCN2CCCCN(CCCN)CCCC2)c2cc(O)cc(O[C@H]4O[C@H](CO)[C@@H](O)[C@@H](O)[C@@H]4O)c2-c2cc3ccc2O)O[C@@H](CO)[C@@H](O)[C@@H]1O`, the MIC in test [2] stood at 0.063 µg/mL (≈ 0.0297 µM); against Staphylococcus aureus, 0.25 µg/mL (≈ 0.118 µM); with Enterococcus faecalis, 0.125 µg/mL (≈ 0.059 µM); in test [3], 0.125 µg/mL (≈ 0.059 µM); against Streptococcus pneumoniae, 0.125 µg/mL (≈ 0.059 µM); in the test on Streptococcus pyogenes [5], 0.063 µg/mL (≈ 0.0297 µM). This molecule showed a Ka in test [7] of 350000 M⁻¹. The ED50 came out at 60 mg/kg with Streptococcus pyogenes [8] and 0.06 mg/kg with Streptococcus pyogenes [6].
As for `N[C@H]1C(=O)N[C@@H]2Cc3ccc(c(Cl)c3)Oc3cc4cc(c3O)Oc3ccc(cc3Cl)[C@@H](O)[C@@H]3NC(=O)[C@H](NC(=O)[C@@H]4NC(=O)[C@@H](NC2=O)c2cc(O)cc(c2)Oc2cc1ccc2O)c1ccc(O)c(c1)-c1c(O)cc(O)cc1[C@@H](C(=O)O)NC3=O` [TEICOPLANIN AGLYCON], the MIC in [2] is 0.016 µg/mL (≈ 0.0133 µM); against Staphylococcus aureus, 0.063 µg/mL (≈ 0.0525 µM); with Pseudomonas aeruginosa, over 128 µg/mL; with Enterococcus faecalis it was 0.125 µg/mL (≈ 0.104 µM); in test [3], 0.25 µg/mL (≈ 0.209 µM); with Streptococcus pneumoniae, 0.125 µg/mL (≈ 0.104 µM). In addition, the MIC was determined as 64 µg/mL (≈ 53.4 µM) against Escherichia coli, 128 µg/mL (≈ 107 µM) in the test with Proteus vulgaris, 0.13 µg/mL (≈ 0.108 µM) with Streptococcus pyogenes [4] and 0.125 µg/mL (≈ 0.104 µM) against Streptococcus pyogenes [5]. Moreover, it took a dose of 0.95 mg/kg to reach the 50% effect level in the test with Streptococcus pyogenes [6] (ED50).

What is called MIC is the lowest concentration that inhibits growth of the organism. Low readings indicate a more susceptible organism, high ones a less susceptible organism. Usually ED50 stands for the midpoint of the dose-response relation. Read a high ED50 as weaker potency.

(Values after ChEMBL document CHEMBL1125337, “Synthesis and antibacterial activity of a series of basic amides of teicoplanin and deglucoteicoplanin with polyamines” (J Med Chem, 1992).)
